From ChEMBL document CHEMBL2440035, “Azetidines and spiro azetidines as novel P2 units in hepatitis C virus NS3 protease inhibitors” (Bioorg Med Chem Lett, 2013)

Tests used:
Huh-7 = experiment: Cytotoxicity against human HuH7 cells; format: cell-based
Method in brief: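 Huh7 cytotoxicity measured together with the replicon antiviral assay, by extraction and amplification of ribosomal RNA. Each concentration run in triplicate and reported as mean.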

Vero = experiment: Cytotoxicity against african green monkey Vero cells; format: cell-based; details: chlorocebus sabaeus
Method in brief: (§1)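 Cytotoxicity was profiled in three cell types: primary human peripheral blood mononuclear (PBM) cells, CEM (a human T-cell-derived line) and Vero (African green monkey kidney epithelial cells).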

CCRF-CEM = experiment: Cytotoxicity against human CEM cells; format: cell-based; method in brief: as §1
PBMC = experiment: Cytotoxicity against human PBMC; format: cell-based; method in brief: as §1
Hepatitis C virus [1] = experiment: Antiviral activity against Hepatitis C virus infected in human HuH7 cells assessed as viral RNA replication; format: functional, organism-based, Hepacivirus hominis; details: Huh-7
Method in brief: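 Subgenomic HCV replicon in Huh7 cells; inhibition of HCV RNA replication measured by extraction and amplification of HCV RNA. Each concentration run in triplicate and reported as mean; EC50 derived.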

Prothrombin = Prothrombin (Homo sapiens, UniProt P00734); experiment: Inhibition of human thrombin
Cathepsin S = Cathepsin S (Homo sapiens, UniProt P25774); experiment: Inhibition of human cathepsin S
Plasminogen = Plasminogen (Homo sapiens, UniProt P00747); experiment: Inhibition of human plasmin
Sequence of Plasminogen (P00747 97-580 limits assumed): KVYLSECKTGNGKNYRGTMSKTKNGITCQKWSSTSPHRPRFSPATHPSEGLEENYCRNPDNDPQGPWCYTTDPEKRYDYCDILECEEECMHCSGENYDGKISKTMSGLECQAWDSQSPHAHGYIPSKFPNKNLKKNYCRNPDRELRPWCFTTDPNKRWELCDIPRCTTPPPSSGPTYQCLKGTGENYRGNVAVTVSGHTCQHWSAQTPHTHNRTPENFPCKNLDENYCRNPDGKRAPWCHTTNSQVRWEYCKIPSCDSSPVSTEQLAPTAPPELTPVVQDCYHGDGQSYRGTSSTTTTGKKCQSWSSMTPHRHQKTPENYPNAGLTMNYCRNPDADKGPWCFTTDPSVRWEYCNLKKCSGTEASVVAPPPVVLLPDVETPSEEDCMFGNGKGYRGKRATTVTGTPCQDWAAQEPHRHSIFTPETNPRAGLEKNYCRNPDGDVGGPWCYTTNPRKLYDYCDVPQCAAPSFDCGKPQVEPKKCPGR
Sequence of Plasminogen (P00747 581-810 limits assumed): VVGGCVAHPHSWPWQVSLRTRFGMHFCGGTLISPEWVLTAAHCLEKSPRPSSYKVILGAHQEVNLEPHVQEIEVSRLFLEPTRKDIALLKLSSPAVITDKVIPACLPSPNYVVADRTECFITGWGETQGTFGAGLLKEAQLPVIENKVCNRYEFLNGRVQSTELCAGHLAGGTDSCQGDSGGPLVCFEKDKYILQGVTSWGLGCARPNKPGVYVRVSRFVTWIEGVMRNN

[2] = biological target: T1, Neutrophil elastase (Homo sapiens) (UniProt P08246); experiment: (§2) Inhibition of human neutrophil elastase
T1 sequence (whole entry): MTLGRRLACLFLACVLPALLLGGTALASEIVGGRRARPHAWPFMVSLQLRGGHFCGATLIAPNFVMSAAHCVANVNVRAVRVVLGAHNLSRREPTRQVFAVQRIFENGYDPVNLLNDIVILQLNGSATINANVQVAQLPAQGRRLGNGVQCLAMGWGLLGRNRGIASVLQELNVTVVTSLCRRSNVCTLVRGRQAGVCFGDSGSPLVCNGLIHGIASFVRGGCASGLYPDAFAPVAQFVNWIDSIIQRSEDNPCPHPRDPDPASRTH

Neutrophil elastase = biological target: T2, Neutrophil elastase (Homo sapiens, UniProt P08246); experiment: as §2
T2 sequence (P08246 whole entry): T1 sequence (whole entry)

Hepatitis C virus [3] = experiment: Inhibition of Hepatitis C virus genotype 1b NS3/4A protease V170A mutant; set-up: species or system Hepatitis C virus subtype 1b
Method in brief: (§3)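 Panel of genotype 1b NS3 protease enzymes (wild type and mutants). IC50 and IC90 are averages ± standard error from 2 independent assays. Fold change versus wild type given in parentheses.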

Hepatitis C virus [4] = experiment: Inhibition of Hepatitis C virus genotype 1b NS3/4A protease A156S mutant; set-up: species or system Hepatitis C virus subtype 1b; method in brief: as §3
Hepatitis C virus [5] = experiment: Inhibition of Hepatitis C virus genotype 1b NS3/4A protease V36M mutant; set-up: species or system Hepatitis C virus subtype 1b; method in brief: as §3
Hepatitis C virus [6] = experiment: Inhibition of Hepatitis C virus genotype 1b NS3/4A protease D168V mutant; set-up: species or system Hepatitis C virus subtype 1b; method in brief: as §3
Hepatitis C virus [7] = experiment: Inhibition of Hepatitis C virus genotype 1b NS3/4A protease D168A mutant; set-up: species or system Hepatitis C virus subtype 1b; method in brief: as §3
Hepatitis C virus [8] = experiment: Inhibition of Hepatitis C virus genotype 1b NS3/4A protease R155K mutant; set-up: species or system Hepatitis C virus subtype 1b; method in brief: as §3
Hepatitis C virus [9] = experiment: Inhibition of Hepatitis C virus genotype 1b NS3/4A protease A156T mutant; set-up: species or system Hepatitis C virus subtype 1b; method in brief: as §3
Hepatitis C virus [10] = experiment: Inhibition of Hepatitis C virus genotype 1b wild type NS3/4A protease; set-up: species or system Hepatitis C virus subtype 1b; method in brief: as §3

Row | Compound | CC50 (Huh-7) [µM] | CC50 (Vero) [µM] | CC50 (CCRF-CEM) [µM] | CC50 (PBMC) [µM] | EC50 (Hepatitis C virus [1]) [µM] | EC90 (Hepatitis C virus [1]) [µM] | other results
1 | CCCC(NC(=O)C1CCN1C(=O)[C@@H](NC(=O)[C@@H](NC(=O)c1cnccn1)C1CCCCC1)C(C)(C)C)C(=O)C(=O)NCCF (stereo partly drawn) | > 10 | > 100 | 52 | 80 | > 10 | > 10 | 
2 | CCCC(NC(=O)C1N(C(=O)[C@@H](NC(=O)NC2CCCC2)C(C)(C)C)CC12Cc1ccccc1C2)C(=O)C(=O)NC1CC1 (stereo partly drawn) | > 10 | 95 |  | > 100 | > 10 | > 10 | 
3 | CCCC(NC(=O)C1N(C(=O)[C@@H](NC(=O)[C@@H](NC(=O)c2cnccn2)C2CCCCC2)C(C)(C)C)CC12CCCCC2)C(=O)C(=O)NCCF (stereo partly drawn) | > 10 | 21 | 5.4 | 32 | 5.4 | 9.7 | 
4 | CCCC(NC(=O)C1N(C(=O)[C@@H](NC(=O)CC(C)(C)C)C(C)(C)C)CC12Cc1ccccc1C2)C(=O)C(=O)NC1CC1 (stereo partly drawn) | > 10 | 46 | 35 | 44 | > 10 | > 10 | 
5 | CC(C)(C)NC(=O)N[C@H](C(=O)N1C[C@H]2[C@@H]([C@H]1C(=O)NC(CC1CCC1)C(=O)C(N)=O)C2(C)C)C(C)(C)C (stereo partly drawn) [BOCEPREVIR] | > 10 | > 100 | > 100 | > 100 | 0.01 | 0.03 | IC50 (Prothrombin): < 1000 nM; IC90 (Prothrombin): < 1400 nM; IC50 (Cathepsin S): > 100 µM; IC90 (Cathepsin S): > 100 µM; IC50 (Plasminogen): > 100 µM; IC90 (Plasminogen): > 100 µM; IC90 [2]: > 100 µM; IC50 (Neutrophil elastase): ≥ 100 µM; EC90 (Hepatitis C virus [3]): 7.7 µM; EC90 (Hepatitis C virus [4]): ≥ 100 µM; EC90 (Hepatitis C virus [5]): 5.6 µM; EC90 (Hepatitis C virus [6]): 900 nM; EC90 (Hepatitis C virus [7]): 4.7 µM; EC90 (Hepatitis C virus [8]): 4.8 µM; EC90 (Hepatitis C virus [9]): > 100 µM; EC90 (Hepatitis C virus [10]): 1000 nM
6 | CCCC(NC(=O)C1N(C(=O)[C@@H](NC(=O)Nc2ccccc2)C(C)(C)C)CC12Cc1ccccc1C2)C(=O)C(=O)NC1CC1 (stereo partly drawn) | > 10 | 46 |  | 15 | > 10 | > 10 | 
7 | CCCC(NC(=O)C1CCN1C(=O)[C@@H](NC(=O)[C@@H](NC(=O)c1cnccn1)C1CCCCC1)C(C)(C)C)C(=O)C(=O)NC1CC1 (stereo partly drawn) | > 10 | > 100 | > 100 | > 100 | > 10 | > 10 | 
8 | CCCC(NC(=O)C1N(C(=O)[C@@H](NC(=O)C2CCCCC2)C(C)(C)C)CC12Cc1ccccc1C2)C(=O)C(=O)NC1CC1 (stereo partly drawn) | 10 | 43 | 22 | 31 | > 10 | > 10 | 
9 | CCCC(NC(=O)C1CCN1C(=O)[C@@H](NC(=O)[C@@H](NC(=O)c1cnccn1)C1CCCCC1)C(C)(C)C)C(=O)C(=O)NCCOC (stereo partly drawn) | > 10 | > 100 | 38 | > 100 | > 10 | > 10 | 
